Measurements from ChEMBL document CHEMBL4428090, “Modeling, Synthesis, and Biological Evaluation of Potential Retinoid X Receptor (RXR)-Selective Agonists: Analogues of 4-[1-(3,5,5,8,8-Pentamethyl-5,6,7,8-tetrahydro-2-naphthyl)ethynyl]benzoic Acid (Bexarotene) and 6-(Ethyl(5,5,8,8-tetrahydronaphthalen-2-yl)amino)nicotinic Acid (NEt-TMN)” (J Med Chem, 2016).
The source made the active and inactive calls. No cut-off for these calls is given here.

Tests used:
[1] = molecular target: T1, Retinoid X receptor (Homo sapiens) (UniProt P28702+P48443+P19793); experiment: Agonist activity at human RXR binding domain and activation domain expressed in human HCT116 cells assessed as rexinoid activity at 25 nM incubated for 24 hrs by luciferase reporter gene based mammalian two-hybrid assay relative to bexarotene; format: cell-based
Procedure, shortened: (§1)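 HCT-116 cells plated overnight (80,000/well, DMEM with 10% FBS), co-transfected for 24 h with human RXR binding-domain (bait) and activation-domain (prey) vectors, pFR-Luc Gal4 reporter and renilla control. Treated 24 h at 25, 100 or 1000 nM final; vehicle ethanol or DMSO 0.1%. Dual-luciferase read-out. Three independent assays in triplicate; bexarotene set to 100%.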

HuT78 = experiment: Growth inhibition of human HUT78 cells at 200 nM incubated for 72 hrs by MTS assay relative to bexarotene; format: functional; conditions: HuT78, 72 h, read-out: GI
Procedure, shortened: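 Hut78 cells in RPMI with 10% FBS at 37°C, 5% CO2. Plated 7,500 cells/well and immediately dosed at 200 nM for 72 h. MTS read at A490; percent inhibition with media control set to 0.0, compared with bexarotene set to 100%. Mean of three independent experiments.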

[2] = molecular target: T2, Retinoic acid receptor RXR-alpha (Homo sapiens) (UniProt P19793); experiment: Agonist activity at human RXRalpha expressed in human HCT116 cells assessed as increase in RXRE-mediated transcription at 1000 nM incubated for 24 hrs by RXRE luciferase reporter gene assay relative to bexarotene; format: cell-based
T2 sequence (whole entry): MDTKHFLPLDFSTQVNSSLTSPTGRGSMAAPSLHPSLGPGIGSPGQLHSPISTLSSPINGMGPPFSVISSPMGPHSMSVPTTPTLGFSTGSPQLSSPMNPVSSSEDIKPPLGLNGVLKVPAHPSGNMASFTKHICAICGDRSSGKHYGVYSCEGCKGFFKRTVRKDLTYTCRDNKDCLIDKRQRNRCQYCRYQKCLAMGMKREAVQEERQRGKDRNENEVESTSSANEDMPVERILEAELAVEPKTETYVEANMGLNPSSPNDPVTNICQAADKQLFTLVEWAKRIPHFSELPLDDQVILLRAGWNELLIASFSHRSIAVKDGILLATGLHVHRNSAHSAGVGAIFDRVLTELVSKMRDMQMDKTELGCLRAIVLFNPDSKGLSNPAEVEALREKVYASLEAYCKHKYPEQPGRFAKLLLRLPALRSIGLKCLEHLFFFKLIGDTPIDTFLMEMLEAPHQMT
Procedure, shortened: (§2)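 HCT-116 cells (80,000/well) co-transfected for 24 h with 250 ng RXRE-luciferase reporter (DR1 element from the rat cellular retinol binding protein II gene), 25 ng pSG5-human RXRα and 20 ng renilla. Dosed 24 h at 25, 100 or 1000 nM final; ethanol or DMSO vehicle 0.1%. Dual-luciferase read-out. Three independent assays in triplicate; bexarotene = 100%.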

[3] = molecular target: T3, Retinoic acid receptor RXR-alpha/oxysterols receptor LXR-alpha (Homo sapiens, UniProt P19793+Q13133); experiment: Agonist activity at human RXRalpha/LXRalpha expressed in human HCT116 cells assessed as reduction in SREBP-mediated transcription activity at 100 nM incubated for 24 hrs by luciferase reporter gene assay relative to bexarotene; format: cell-based; set-up: scale not given: the % may be the effect or the level left; conditions: 0.1 µM
T3 sequence (P19793 whole entry): T2 sequence (whole entry)
T3 sequence (Q13133 whole entry): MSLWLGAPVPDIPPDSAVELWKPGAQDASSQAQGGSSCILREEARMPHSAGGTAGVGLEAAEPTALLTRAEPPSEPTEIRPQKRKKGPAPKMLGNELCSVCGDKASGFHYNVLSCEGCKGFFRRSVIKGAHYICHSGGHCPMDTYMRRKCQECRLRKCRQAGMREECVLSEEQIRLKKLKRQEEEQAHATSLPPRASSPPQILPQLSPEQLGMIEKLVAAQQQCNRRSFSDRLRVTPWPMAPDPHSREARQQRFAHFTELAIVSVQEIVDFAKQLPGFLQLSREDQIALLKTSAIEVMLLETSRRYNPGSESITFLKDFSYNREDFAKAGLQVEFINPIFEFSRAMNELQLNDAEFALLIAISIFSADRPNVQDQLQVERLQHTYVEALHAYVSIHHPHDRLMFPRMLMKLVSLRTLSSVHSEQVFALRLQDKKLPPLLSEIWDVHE
Procedure, shortened: (§3)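 HCT116 cells co-transfected for 24 h with 100 ng pBP1c(6500)-Luc (about 6500 bp murine SREBP-1c promoter), 10 ng human LXRα and 20 ng renilla. Treated 24 h with compound at 100 nM, alone or with 100 nM TO901317. Luciferase output. Three independent assays in triplicate; bexarotene = 100%.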

[4] = Mutagenicity in Saccharomyces cerevisiae D7 assessed as induction of mutagenesis by measuring forward and reverse mutations up to 0.1 mg/mL; format: toxicity
Homo sapiens = organism: Homo sapiens; experiment: Selectivity index, ratio of agonist activity at human RARalpha expressed in HEK293 cells assessed as increase in RARE-mediated transcription relative to bexarotene to agonist activity at human RXRalpha expressed in human HCT116 cells assessed as increase in RXRE-mediated transcription relative to bexarotene; format: cell-based
Procedure, shortened: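 HEK293 cells (60,000/well) transfected for 24 h with 250 ng pTK-DR5(X2)-Luc, 25 ng human RARα and 20 ng renilla. Treated 24 h at 100 nM; activity expressed as a percentage of all-trans-retinoic acid. This RARE activity is divided by 100 nM RXRE activity, with the bexarotene ratio set to 1.0.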

[5] = Lipid risk index, ratio of agonist activity at human RXRalpha/LXRalpha expressed in human HCT116 cells assessed as reduction in SREBP-mediated transcription activity to agonist activity at human RXRalpha expressed in human HCT116 cells assessed as increase in RXRE-mediated transcription
Procedure, shortened: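 Lipid risk index: SREBP-promoter luciferase activity (HCT116, LXRα-transfected, 100 nM compound with or without 100 nM TO901317, 24 h) divided by RXRE activity at 100 nM. The SREBP:RXRE ratio for bexarotene is set to 1.0.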

[6] = molecular target: T2, Retinoic acid receptor RXR-alpha (Homo sapiens); experiment: Agonist activity at human RXRalpha expressed in human HCT116 cells assessed as increase in RXRE-mediated transcription at 100 nM incubated for 24 hrs by RXRE luciferase reporter gene assay relative to bexarotene; format: cell-based; procedure, shortened: as §2
[7] = molecular target: T1, Retinoid X receptor (Homo sapiens); experiment: Agonist activity at human RXR binding domain and activation domain expressed in human HCT116 cells assessed as rexinoid activity at 100 nM incubated for 24 hrs by luciferase reporter gene based mammalian two-hybrid assay relative to bexarotene; format: cell-based; procedure, shortened: as §1
[8] = molecular target: T3, Retinoic acid receptor RXR-alpha/oxysterols receptor LXR-alpha; experiment: Agonist activity at human RXRalpha/LXRalpha expressed in human HCT116 cells assessed as reduction in SREBP-mediated transcription activity at 100 nM incubated for 24 hrs by luciferase reporter gene assay in presence of 100 nM LXR agonist TO901317 relative to bexarotene; format: cell-based; set-up: scale not given: the % may be the effect or the level left; conditions: 0.1 µM; procedure, shortened: as §3

T1 sequence (P28702 whole entry, looked up, one chain of several, the tested form may be a part): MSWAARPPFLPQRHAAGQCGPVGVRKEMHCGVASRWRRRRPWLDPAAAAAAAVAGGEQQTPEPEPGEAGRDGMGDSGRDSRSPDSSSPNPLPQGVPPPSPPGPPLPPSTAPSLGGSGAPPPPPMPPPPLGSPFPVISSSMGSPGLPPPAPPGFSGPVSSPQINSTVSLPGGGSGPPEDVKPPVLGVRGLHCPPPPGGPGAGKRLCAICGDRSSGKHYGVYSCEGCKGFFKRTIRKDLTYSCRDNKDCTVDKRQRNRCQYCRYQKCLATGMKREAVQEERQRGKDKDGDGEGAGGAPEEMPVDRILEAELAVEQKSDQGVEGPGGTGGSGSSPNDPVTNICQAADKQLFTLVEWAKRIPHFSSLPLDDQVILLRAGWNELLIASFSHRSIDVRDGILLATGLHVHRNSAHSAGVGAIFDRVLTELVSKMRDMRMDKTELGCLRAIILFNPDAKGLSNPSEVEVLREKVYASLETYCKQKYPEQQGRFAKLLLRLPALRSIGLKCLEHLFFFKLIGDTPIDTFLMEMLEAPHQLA
T1 sequence (P48443 whole entry, looked up, one chain of several, the tested form may be a part): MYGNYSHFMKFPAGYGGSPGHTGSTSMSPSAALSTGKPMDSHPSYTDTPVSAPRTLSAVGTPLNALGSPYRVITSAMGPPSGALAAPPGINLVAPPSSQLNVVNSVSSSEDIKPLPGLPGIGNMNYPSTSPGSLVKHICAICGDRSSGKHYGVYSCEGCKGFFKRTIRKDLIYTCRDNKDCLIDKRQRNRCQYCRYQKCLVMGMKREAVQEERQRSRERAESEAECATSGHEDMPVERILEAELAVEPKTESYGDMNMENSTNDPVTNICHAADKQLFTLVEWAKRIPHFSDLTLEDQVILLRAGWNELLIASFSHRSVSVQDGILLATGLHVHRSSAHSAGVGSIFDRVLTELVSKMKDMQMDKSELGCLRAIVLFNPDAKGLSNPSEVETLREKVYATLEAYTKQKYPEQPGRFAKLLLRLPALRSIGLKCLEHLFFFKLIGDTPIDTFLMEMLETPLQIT

Question: With CCN(c1ccc(C(=O)O)c(F)c1)c1cc2c(cc1C)C(C)(C)CCC2(C)C as the compound, how does the Activity [1] read?
Answer: 140 to 150%

Question: And the inhibition of growth at 0.2 µM (HuT78)?
Answer: 55 to 80%

Question: And the Activity [2]?
Answer: Active

Question: What about the Activity [3] of the same compound?
Answer: 54 to 79%

Question: And the Activity [4]?
Answer: Non-Toxic

Question: What about the Ratio (Homo sapiens) of the same compound?
Answer: 0.35 to 0.37

Question: And the Ratio [5]?
Answer: 0.48 - 0.65

Question: And the Activity [6]?
Answer: 16 to 32%

Question: What about the Activity [7] of the same compound?
Answer: Active

Question: What does the source list for CCN(c1ccc(C(=O)O)cc1)c1cc2c(cc1C)C(C)(C)CCC2(C)C?
Answer: Activity [1]: 140 to 150%; inhibition of growth at 0.2 µM (HuT78): 35 to 51%; Activity [2]: Active; Activity [3]: 54 to 79%; Activity [4]: Non-Toxic; Ratio (Homo sapiens): 0.35 to 0.37; Ratio [5]: 0.48 - 0.65; Activity [6]: 16 to 32%; Activity [7]: Active

Question: Which results are given for CCN(c1ccc2c(c1)C(C)(C)CCC2(C)C)c1ccc(C(=O)O)cn1?
Answer: fold change (FC) [1]: 2; inhibition of growth at 0.2 µM (HuT78): > 85%; Activity [2]: 20 to 43%; Activity [3]: Active; Activity [4]: Non-Toxic; Ratio (Homo sapiens): > 0.5; Ratio [5]: 0.49 - 0.51; Activity [6]: 68 to 89%; Activity [8]: 13 to 17%; Activity [7]: 135 to 146%

Question: Which Activity [1] does the source give for CCN(c1ccc2c(c1)C(C)(C)CCC2(C)C)c1cnc(C(=O)O)cn1 here?
Answer: 11.3%

Question: And the inhibition of growth at 0.2 µM (HuT78)?
Answer: 35 to 51%

Question: And the Activity [2]?
Answer: 20 to 43%

Question: What about the Activity [3] of the same compound?
Answer: 54 to 79%

Question: And the Activity [4]?
Answer: Non-Toxic

Question: And the Ratio (Homo sapiens)?
Answer: > 0.5

Question: And the Ratio [5]?
Answer: 0.48 - 0.65

Question: And the Activity [8]?
Answer: 33%

Question: And the fold change (FC) ([7]; in the assay text read “relative to activity at 25 nM” for “relative to bexarotene”)?
Answer: 5 to 16

Question: With CCN(c1ncc(C(=O)O)cn1)c1cc2c(cc1C)C(C)(C)CCC2(C)C as the compound, how does the fold change (FC) [1] read?
Answer: 2

Question: What about the inhibition of growth at 0.2 µM (HuT78) of the same compound?
Answer: 55 to 80%

Question: What about the Activity [2] of the same compound?
Answer: 20 to 43%

Question: What about the Activity [3] of the same compound?
Answer: Active

Question: What about the Activity [4] of the same compound?
Answer: Non-Toxic

Question: And the Ratio (Homo sapiens)?
Answer: 0.35 to 0.37

Question: What about the Ratio [5] of the same compound?
Answer: 0.49 - 0.51

Question: And the Activity [6]?
Answer: 68 to 89%

Question: And the Activity [8]?
Answer: 13 to 17%

Question: And the Activity [7]?
Answer: 135 to 146%
